OXTR agonist: human OXTR agonists, primary screen, fluorescence, CHO-OTR cells, Fluo-8 calcium | Fluo-8 calcium fluorescence; normalized: DMSO 0%, oxytocin 100% | activation, % at 3 µM | 320,000 tested, 0.32% active | AID 2435, 2010;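 active means activation above the mean of all tested compounds plus 3 SD, cutoff set per screening run, cut at about 20% in these data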;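 further: peak over basal fluorescence ratio from a 100 s FLIPR kinetic read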
zfTRPN1 agonist: zebrafish TRPN1 channel agonists, primary screen, cell-based, HEK293, calcium fluorescence | transient receptor potential cation channel N1 (TRPN1/NompC), Danio rerio | HEK293 zebrafish TRPN1-YFP, Fluo-8 calcium fluorescence; 100% = response to 87 µM carbachol | activation, % at 3 µM | 220,000 tested, 0.18% active;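 active means activation above its plate's cutoff, the mean activation of test wells on that plate plus 3 SD, cut at about 19% in these data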;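 further: 0% = DMSO alone and 100% = 87 µM carbachol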
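Assay system: Zebrafish TRPN1-YFP in HEK293 cells | Incubation: Dye loading 1 h at 37 °C, then 30 min room temperature | Measured by: Kinetic Fluo-8 fluorescence, ex 470-495, em 515-575 nm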
TRPML3 ag: human TRPML3 channel agonists, primary screen, cell-based, HEK293 TRPML3-YFP, Fluo-8 calcium fluorescence, 3 µM | Mucolipin-3 (Homo sapiens), Q8TDD5 | 100% = the carbachol control signal | activation, % at 3 µM | 220,000 tested, 0.29% active;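 active means activation above its plate's cutoff, the mean activation of the plate's test wells plus 3 SD, cut at about 12% in these data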;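 further: 0% = DMSO only wells and 100% = carbachol wells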
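system = HEK293 cells stably carrying human TRPML3-YFP | doses = one concentration, 3 µM nominal, 0.3% DMSO | timing = dye loading 1 h 37 °C then 30 min ambient, 125 s read | detection = Fluo-8 calcium dye fluorescence, ex 470-495, em 515-575 nm | benchmarks = high control carbachol 87 µM, low control DMSO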
V1R ag counter: agonists of human V1a receptor, primary screen, counter-screen for OXTR agonist project, fluorescence, CHO-V1R cells. AID 2797, 2010. activation, % at 3 µM. Fluo-8 calcium fluorescence, agonist mode; 0% DMSO, 100% 3 nM vasopressin. Vasopressin V1a receptor (Homo sapiens), P37288. 320,000 tested, 0.25% active;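 active means activation above the mean activation of all tested compounds plus 3 SD, per screening run, cut at about 20% in these data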;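 further: signal is peak over basal fluorescence ratio across a 100 second FLIPR read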
Target sequence (P37288 whole entry, looked up): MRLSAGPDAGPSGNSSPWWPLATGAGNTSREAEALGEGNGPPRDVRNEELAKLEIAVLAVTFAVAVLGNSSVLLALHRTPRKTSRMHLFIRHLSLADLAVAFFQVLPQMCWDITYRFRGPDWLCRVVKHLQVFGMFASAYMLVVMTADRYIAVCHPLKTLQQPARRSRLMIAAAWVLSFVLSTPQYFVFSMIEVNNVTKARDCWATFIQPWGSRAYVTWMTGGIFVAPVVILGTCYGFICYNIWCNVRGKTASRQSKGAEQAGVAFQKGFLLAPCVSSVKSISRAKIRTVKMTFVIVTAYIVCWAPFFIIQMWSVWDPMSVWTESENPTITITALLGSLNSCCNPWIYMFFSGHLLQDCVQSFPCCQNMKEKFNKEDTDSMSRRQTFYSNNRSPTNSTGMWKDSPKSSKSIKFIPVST
OXTR potentiate: human OXTR potentiators, primary screen, fluorescence, CHO-OTR cells, Fluo-8 calcium | 320,000 tested, 0.061% active | Oxytocin receptor (Homo sapiens), P30559 | AID 2445, 2010 | activation, % at 3 µM | Fluo-8 calcium fluorescence, potentiator mode; 0% = oxytocin EC15, 100% = EC100;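 active means activation above that plate's cutoff, the mean activation of tested compounds plus 3 SD, cut at about 6.6% in these data, passing the limit was not always enough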;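 further: 100% uses oxytocin at 75 nM as the full agonist control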
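Assay system: CHO cell line stably expressing human OTR | Also added: Oxytocin at about EC15, sub-maximal agonist stimulus | Times: Compound 6 min at room temperature before oxytocin, 100 s read | Measured by: Fluo-8 intracellular calcium fluorescence, ex 470-495, em 515-575 nm | Controls: EC15 oxytocin alone as 0%, 75 nM oxytocin as 100%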
V1aR agonist cf: V1a receptor agonists, calcium signal, confirmation, Fluo-8 calcium fluorescence, CHO-V1R cells. shares compounds with V1R ag counter. agonist. activation, % at 3 µM. 180 tested, 20% active;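 active means average activation exceeds primary screen hit cutoff, cut at about 21% in these data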;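 further: peak over basal fluorescence ratio during a 100 s FLIPR read; 0% = DMSO only wells and 100% = 3 nM vasopressin wells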
OXTR ag counter: human OXTR agonists, counter-screen for V1R agonist project, fluorescence, CHO-OTR cells, triplicate; shares compounds with V1R ag counter; 180 tested, 10% active; AID 434969, 2010; Fluo-8 calcium fluorescence; activation, % at 3 µM;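 active means mean activation over three repeats above the cutoff from the earlier oxytocin receptor agonist screen, cut at about 20% in these data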;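 further: peak over minimum fluorescence ratio within a 100 second FLIPR read; 0% = DMSO only wells and 100% = oxytocin high control wells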
* marks the source's active call; other numbers are inactive results; · = not tested or not shown; ! = not confirmed by another sample. A selection: hits, their analogues and other compounds. The true share with any hit is near 0.58%.

SMILES	OXTR agonist	zfTRPN1 agonist	TRPML3 ag	V1R ag counter	OXTR potentiate	V1aR agonist cf	OXTR ag counter
Cc1ccccc1-c1nc(CS(=O)CC(=O)NC2CC2)c(C)o1 (stereo not given)	1	·	·	1	2	·	·
COc1ccc(/C=C2/C(=O)C(C)(C(C)C)CCC2C)cc1 (stereo not given)	-1	·	·	20*	-15	0	-1
CCOc1cccc(-c2c(C(=O)N/N=C/c3cccs3)nnn2-c2nonc2N)c1	19	·	·	24*	-5	14	7
CN(CC(=O)NCc1ccc(F)cc1)CC(=O)Nc1ccc(Cl)c(C(F)(F)F)c1	16	·	·	29*	-15	10	13
C=CCOC(=O)C1=C(C)NC(C)=C(C(=O)OCC=C)C1c1ccco1	-1	-3	-2	1	0	·	·
CCCCCCCCCCCCOC(=O)C[N+](C)(C)C	4	-1	1	26*	-7	0	-1
Cc1nc(Cc2nnc(SCC(=O)N3CC(=O)Nc4ccccc43)o2)cs1	0	·	·	2	-4	·	·
CCc1ccc(CNC(=O)C(=O)NCCc2ccc(OC)c(OC)c2)cc1	-2	0	-1	0	3	·	·
O=C(Nc1ccccn1)c1ccc2c(c1)S(=O)(=O)c1ccccc1C2=O	2	2	1	0	-6	·	·
CNS(=O)(=O)c1cc(N(C)S(=O)(=O)c2ccc(C)cc2)c(C)cc1C	0	0	2	0	-5	·	·
CCOc1cc(/C=C2\SC(=S)N(NS(=O)(=O)c3ccc(C)cc3)C2=O)ccc1O	13	·	·	16	-14	·	·
CCOC(=O)c1ccc(N2C(=O)C3CCCN3C2=S)cc1 (stereo not given)	8	·	·	7	1	·	·
NS(=O)(=O)c1ccc2nc(NC(=O)Nc3ccc(F)cc3)sc2c1	1	·	·	24*	-2	1	1
O=C(NCCc1c[nH]c2ccccc12)/C(=C\c1cccnc1)NC(=O)c1ccccc1Br	0	3	0	2	-6	·	·
COC(=O)C(NC(=O)c1ccccc1Cl)(Nc1ncc(S(=O)(=O)c2ccc([N+](=O)[O-])cc2)s1)C(F)(F)F (stereo not given)	19	7	4	28*	-15	14	16
O=C1CNC(=O)/C(=C\c2ccccc2)N1	1	·	·	1	-1	·	·
S=C(c1ccccc1)N1CCCc2ccccc21	-2	-3	0	-1	-6	·	·
Cc1c(NC(=S)NC(=O)Cc2ccccc2)cccc1C(=O)O	0	1	1	0	-4	·	·
CC1CCN(c2ccc3c(c2)S(=O)(=O)c2cccc(C(=O)NCc4ccc(F)cc4)c2C3=O)CC1	5	·	·	4	-2	·	·
O=C(NC1CCCCC1)NC1CC2CCCC(C1)N2C1CCCC1 (stereo not given)	1	1	0	0	-10	·	·
CSc1nnc(N2C(=O)C(O)=C(C(=O)c3ccco3)C2c2ccc(F)cc2)s1 (stereo not given)	19	·	·	33*	-5	7	6
CCCCCC(O)(c1ccc(OC)cc1)C(CN1CCOCC1)c1ccccc1 (stereo not given)	-2	·	·	24*	-2	0	-1
COc1ccc(NC(=O)CN2C(=O)/C(=C3\SC(=S)N(C4CCS(=O)(=O)C4)C3=O)c3ccccc32)cc1 (stereo not given)	-2	1	1	22*	-1	0	0
CC(=O)Nc1ccc(N=Cc2c(O)c(C(=O)Nc3ccccc3)cc3ccccc23)cc1	13	6	2	38*	-14	193*	169*
COC(=O)c1cc(CNC(=O)c2ccc(S(=O)(=O)N(C)c3ccccc3)cc2)ccc1OC	5	·	·	24*	-7	1	0
SMILES	OXTR agonist	zfTRPN1 agonist	TRPML3 ag	V1R ag counter	OXTR potentiate	V1aR agonist cf	OXTR ag counter
Cc1cccc(NC(=S)NNC(=O)c2ccco2)c1	1	1	1	23*	-3	0	0
O=C(CN1C(=O)NC2(CCCC2)C1=O)N1CCN(S(=O)(=O)c2cccc(F)c2)CC1	0	·	·	-1	-9	·	·
COc1ccc2nc(NC(=O)Cc3ccc(OC)c(S(=O)(=O)N4CCOCC4)c3)sc2c1	18	1	1	23*	-18	1	5
O=C(c1ccc(NS(=O)(=O)c2ccc(F)cc2)cc1)N1CCCCC1	1	·	·	2	-13	·	·
CCn1c(SCC(=O)Nc2cc(NC(C)=O)ccc2OC)nnc1-c1ccccn1	-1	-1	0	-1	-4	·	·
CCNC(=S)N1CCN(S(=O)(=O)c2ccccc2C(F)(F)F)CC1	7	4	3	5	-4	·	·
O=C1C(Cl)=C(N2CCOCC2)C(=O)N1c1cccc(Cl)c1	-2	1	1	0	0	·	·
COc1ccc(N(CC(=O)N2CCN(c3cccc(C)c3)C(C)C2)S(=O)(=O)c2c(C)n[nH]c2C)cc1 (stereo not given)	0	-1	0	23*	-14	0	-1
CCC1Sc2ccc(S(=O)(=O)Nc3ccc(OC)cc3)cc2NC1=O (stereo not given)	13	·	·	20*	-13	5	4
COc1ccc(/C=C2/SC(=O)NC2=O)cc1	0	1	0	1	2	·	·
CCOc1cc(/C=C2\CCCc3c2nc2ccccc2c3C(=O)O)ccc1OC	7	·	·	60*	1	0	0
Cc1ccc2nc(NC(=O)C3CCN(S(=O)(=O)c4cnc[nH]4)CC3)sc2c1	-1	1	1	0	-6	·	·
CCOc1ccc(NS(=O)(=O)c2ccc(C(=O)N3CCCCCC3)cc2)cc1	15	·	·	17	-24	·	·
CC(CC(=O)N1CCN(c2cccc(Cl)c2)CC1)S(=O)(=O)c1ccc2c(c1)NC(=O)CO2 (stereo not given)	17	·	·	21*	-13	7	5
COc1ccc(Nc2cc(C(=O)NCCCOC(C)C)c3ccccc3n2)c(OC)c1	0	·	·	25*	-8	0	-1
